Experimental data: ChEMBL document CHEMBL1811758, “Inhibition of monoamine oxidase by C5-substituted phthalimide analogues” (Bioorg Med Chem, 2011); call rule not given here

Assays:
[1] = target: T1, Amine oxidase [flavin-containing] B (Homo sapiens, UniProt P27338); test: Inhibition of human recombinant MAOB expressed in insect cells using kynuramine substrate at 100 uM by fluorescence spectroscopy
T1 sequence (P27338 whole entry): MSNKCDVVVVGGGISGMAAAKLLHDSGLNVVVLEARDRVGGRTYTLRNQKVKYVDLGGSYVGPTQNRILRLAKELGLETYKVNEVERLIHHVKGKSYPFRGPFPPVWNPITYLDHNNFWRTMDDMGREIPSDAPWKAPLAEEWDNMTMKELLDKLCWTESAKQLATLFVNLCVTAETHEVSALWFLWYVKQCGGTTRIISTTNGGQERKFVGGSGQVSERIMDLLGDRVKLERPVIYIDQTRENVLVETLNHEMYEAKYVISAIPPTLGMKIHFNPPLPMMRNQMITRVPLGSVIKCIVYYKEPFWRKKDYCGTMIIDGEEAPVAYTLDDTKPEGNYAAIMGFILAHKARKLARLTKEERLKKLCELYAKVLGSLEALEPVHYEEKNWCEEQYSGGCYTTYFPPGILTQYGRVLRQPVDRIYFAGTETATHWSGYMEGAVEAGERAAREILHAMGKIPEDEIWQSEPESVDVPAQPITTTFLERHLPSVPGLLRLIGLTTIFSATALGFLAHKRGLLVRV
Method in brief: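 Single-point MAO-B assay: inhibitor at a maximum of 100 µM, kynuramine 30 µM final, 20 min at 37 °C in isotonic 100 mM potassium phosphate, pH 7.4. NaOH was added to stop the reaction, and 4-hydroxyquinoline was measured by fluorescence (ex 310/em 400 nm). Duplicate determinations were made, with percent inhibition reported.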

[2] = target: T2, Amine oxidase [flavin-containing] A (Homo sapiens, UniProt P21397); test: Inhibition of human recombinant MAOA expressed in insect cells using kynuramine substrate at 100 uM by fluorescence spectroscopy
T2 sequence (P21397 whole entry): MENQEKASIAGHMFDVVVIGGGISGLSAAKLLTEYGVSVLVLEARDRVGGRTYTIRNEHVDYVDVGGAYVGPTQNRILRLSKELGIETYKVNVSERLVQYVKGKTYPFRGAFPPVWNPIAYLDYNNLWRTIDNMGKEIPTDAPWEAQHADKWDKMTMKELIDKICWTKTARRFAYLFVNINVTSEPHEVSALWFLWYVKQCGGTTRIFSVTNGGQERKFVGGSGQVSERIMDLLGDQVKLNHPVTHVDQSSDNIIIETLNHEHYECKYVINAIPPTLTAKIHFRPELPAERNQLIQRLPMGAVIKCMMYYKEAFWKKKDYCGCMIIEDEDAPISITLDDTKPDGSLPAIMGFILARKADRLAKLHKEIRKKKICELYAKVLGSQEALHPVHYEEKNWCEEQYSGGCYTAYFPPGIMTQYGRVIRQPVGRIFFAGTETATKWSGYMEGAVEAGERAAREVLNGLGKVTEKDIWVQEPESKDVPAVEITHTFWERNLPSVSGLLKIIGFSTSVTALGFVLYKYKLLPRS
Method in brief: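 MAO-A (insect-cell microsomes) was incubated with kynuramine (45 µM final) for 20 min at 37 °C in isotonic phosphate buffer, pH 7.4, with inhibitor at a maximum tested concentration of 100 µM. The reaction was stopped with NaOH, and 4-hydroxyquinoline was read fluorometrically (ex 310/em 400 nm). Percent inhibition is the mean of duplicates.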

[3] = target: T2, Amine oxidase [flavin-containing] A; test: Competitive inhibition of human recombinant MAOA expressed in insect cells using kynuramine substrate by Lineweaver-Burk plot
Method in brief: (§1)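 Kynuramine at 15, 30, 60 and 90 µM; MAO-A at 0.015 mg/mL in the reaction; inhibitor at 0, 1.7, 3.4 and 6.8 µM. Reactions ran in isotonic potassium phosphate (100 mM, pH 7.4) at 37 °C for 20 min and were stopped with NaOH. Initial rates were read by 4-hydroxyquinoline fluorescence (ex 310/em 400 nm) and plotted double-reciprocally.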

[4] = target: T2, Amine oxidase [flavin-containing] A; test: Reversible inhibition of human recombinant MAOA expressed in insect cells using kynuramine substrate by Lineweaver-Burk plot; method in brief: as §1
[5] = target: T1, Amine oxidase [flavin-containing] B; test: Inhibition of human recombinant MAOB expressed in insect cells using kynuramine substrate using Cheng and Prusoff equation by fluorescence spectroscopy
[6] = target: T1, Amine oxidase [flavin-containing] B; test: Reversible inhibition of human recombinant MAOB expressed in insect cells using kynuramine substrate by Lineweaver-Burk plot
Method in brief: (§2)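 Initial MAO-B rates (0.015 mg/mL enzyme) were measured at kynuramine 15, 30, 60 and 90 µM, without inhibitor and with 0.625, 1.25 or 2.5 µM inhibitor. Incubation was 20 min at 37 °C in isotonic 100 mM potassium phosphate, pH 7.4, followed by NaOH stop. 4-Hydroxyquinoline fluorescence (ex 310/em 400 nm) was read, and Lineweaver–Burk plots were drawn.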

[7] = species on record: Homo sapiens; test: Selectivity index, ratio of Ki for human recombinant MAOA to Ki for human recombinant MAOB
Method in brief: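 Recombinant human MAO-A and MAO-B from baculovirus-infected insect-cell microsomes. Kynuramine at 45 µM (A) or 30 µM (B) final, in 100 mM potassium phosphate pH 7.4 made isotonic with KCl. 37 °C for 20 min, stopped with NaOH; 4-hydroxyquinoline fluorescence read at ex 310/em 400 nm. IC50 from 9–10 concentrations, duplicate. Ki = IC50/(1+[S]/Km), Km 16.1 (A), 22.7 µM (B); ratio Ki(A)/Ki(B).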

[8] = target: T2, Amine oxidase [flavin-containing] A; test: Inhibition of human recombinant MAOA expressed in insect cells using kynuramine substrate using Cheng and Prusoff equation by fluorescence spectroscopy
[9] = target: T1, Amine oxidase [flavin-containing] B; test: Inhibition of human recombinant MAOB expressed in insect cells using kynuramine substrate by fluorescence spectroscopy
[10] = target: T2, Amine oxidase [flavin-containing] A; test: Inhibition of human recombinant MAOA expressed in insect cells using kynuramine substrate by fluorescence spectroscopy
[11] = target: T1, Amine oxidase [flavin-containing] B; test: Competitive inhibition of human recombinant MAOB expressed in insect cells using kynuramine substrate by Lineweaver-Burk plot; method in brief: as §2
[12] = target: T2, Amine oxidase [flavin-containing] A; test: Time dependent inhibition of human recombinant MAOA expressed in insect cells at 13.42 uM preincubated 0 to 60 mins before kynuramine substrate addition by fluorescence spectroscopy
Method in brief: (§3)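 Enzyme (0.03 mg/mL) was preincubated with inhibitor for 0, 15, 30 or 60 min at 37 °C in isotonic 100 mM potassium phosphate, pH 7.4. Preincubation inhibitor was 13.42 µM for MAO-A and 5.00 µM for MAO-B. Kynuramine was then added (45 µM for MAO-A, 30 µM for MAO-B), giving final enzyme 0.015 mg/mL and final inhibitor 6.71 µM (A) or 2.5 µM (B). After 15 min at 37 °C and NaOH stop, 4-hydroxyquinoline fluorescence was read, in triplicate.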

[13] = target: T1, Amine oxidase [flavin-containing] B; test: Time dependent inhibition of human recombinant MAOB expressed in insect cells at 5 uM preincubated 0 to 60 mins before kynuramine substrate addition by fluorescence spectroscopy; method in brief: as §3

Structure (SMILES)	Ki [5] [nM]	Ratio Ki [7]	Ki [8] [nM]	IC50 [9] [nM]	IC50 [10] [nM]	other results
O=C1c2ccccc2C(=O)N1Cc1ccccc1						inhibition at 100 µM [1]: 20.2%; inhibition (INH) ([2]; 100 µM): Not Active
O=C1NC(=O)c2cc(Oc3ccccc3)ccc21	1070	1	1540	2490	5850	inhibition (INH) [3]: Active; inhibition (INH) [4]: Active; inhibition (INH) [6]: Active; inhibition (INH) [11]: Active; TDI [12]: Not Active; TDI [13]: Not Active
O=C1NC(=O)c2ccccc21 [PHTHALIMIDE]				134000		
O=C1NC(=O)c2cc(Oc3ccc(Br)cc3)ccc21	24	12	285	55	1080	
O=C1NC(=O)c2cc(OCCCc3ccccc3)ccc21	20	21	460	50	1730	
O=C1c2ccccc2C(=O)N1c1ccccc1 [N-PHENYL-PHTHALIMIDE]						inhibition at 100 µM [1]: 50.3%; inhibition at 100 µM [2]: 10.5%
O=C1NC(=O)c2cc(OC/C=C/c3ccccc3)ccc21	20	120	2370	46	8990	
O=C1NC(=O)c2cc(Oc3ccc4ccccc4c3)ccc21	10	17	200	33	920	
